From ChEMBL document CHEMBL4270662, “Discovery of Orally Active Inhibitors of Brahma Homolog (BRM)/SMARCA2 ATPase Activity for the Treatment of Brahma Related Gene 1 (BRG1)/SMARCA4-Mutant Cancers” (J Med Chem, 2018)
In brackets after ≈: the same amount, converted by molar mass. Activity calls are given as the source filed them. No cut-off for these calls is given here.

Legend:
[1] = molecular target: T1, SWI/SNF-related matrix-associated actin-dependent regulator of chromatin subfamily A member 2 (Homo sapiens, UniProt P51531); experiment: Inhibition of recombinant His10-tagged ZZ-HCV3C-BRM ATPase-SnAC (636 to 1331 residues) (unknown origin) expressed in insect sf9 cells preincubated for 5 mins followed by pCMV-dR8.91 plasmid and ATP addition measured after 60 mins by ADP-Glo assay
T1 sequence (P51531 whole entry, the tested form may be a part): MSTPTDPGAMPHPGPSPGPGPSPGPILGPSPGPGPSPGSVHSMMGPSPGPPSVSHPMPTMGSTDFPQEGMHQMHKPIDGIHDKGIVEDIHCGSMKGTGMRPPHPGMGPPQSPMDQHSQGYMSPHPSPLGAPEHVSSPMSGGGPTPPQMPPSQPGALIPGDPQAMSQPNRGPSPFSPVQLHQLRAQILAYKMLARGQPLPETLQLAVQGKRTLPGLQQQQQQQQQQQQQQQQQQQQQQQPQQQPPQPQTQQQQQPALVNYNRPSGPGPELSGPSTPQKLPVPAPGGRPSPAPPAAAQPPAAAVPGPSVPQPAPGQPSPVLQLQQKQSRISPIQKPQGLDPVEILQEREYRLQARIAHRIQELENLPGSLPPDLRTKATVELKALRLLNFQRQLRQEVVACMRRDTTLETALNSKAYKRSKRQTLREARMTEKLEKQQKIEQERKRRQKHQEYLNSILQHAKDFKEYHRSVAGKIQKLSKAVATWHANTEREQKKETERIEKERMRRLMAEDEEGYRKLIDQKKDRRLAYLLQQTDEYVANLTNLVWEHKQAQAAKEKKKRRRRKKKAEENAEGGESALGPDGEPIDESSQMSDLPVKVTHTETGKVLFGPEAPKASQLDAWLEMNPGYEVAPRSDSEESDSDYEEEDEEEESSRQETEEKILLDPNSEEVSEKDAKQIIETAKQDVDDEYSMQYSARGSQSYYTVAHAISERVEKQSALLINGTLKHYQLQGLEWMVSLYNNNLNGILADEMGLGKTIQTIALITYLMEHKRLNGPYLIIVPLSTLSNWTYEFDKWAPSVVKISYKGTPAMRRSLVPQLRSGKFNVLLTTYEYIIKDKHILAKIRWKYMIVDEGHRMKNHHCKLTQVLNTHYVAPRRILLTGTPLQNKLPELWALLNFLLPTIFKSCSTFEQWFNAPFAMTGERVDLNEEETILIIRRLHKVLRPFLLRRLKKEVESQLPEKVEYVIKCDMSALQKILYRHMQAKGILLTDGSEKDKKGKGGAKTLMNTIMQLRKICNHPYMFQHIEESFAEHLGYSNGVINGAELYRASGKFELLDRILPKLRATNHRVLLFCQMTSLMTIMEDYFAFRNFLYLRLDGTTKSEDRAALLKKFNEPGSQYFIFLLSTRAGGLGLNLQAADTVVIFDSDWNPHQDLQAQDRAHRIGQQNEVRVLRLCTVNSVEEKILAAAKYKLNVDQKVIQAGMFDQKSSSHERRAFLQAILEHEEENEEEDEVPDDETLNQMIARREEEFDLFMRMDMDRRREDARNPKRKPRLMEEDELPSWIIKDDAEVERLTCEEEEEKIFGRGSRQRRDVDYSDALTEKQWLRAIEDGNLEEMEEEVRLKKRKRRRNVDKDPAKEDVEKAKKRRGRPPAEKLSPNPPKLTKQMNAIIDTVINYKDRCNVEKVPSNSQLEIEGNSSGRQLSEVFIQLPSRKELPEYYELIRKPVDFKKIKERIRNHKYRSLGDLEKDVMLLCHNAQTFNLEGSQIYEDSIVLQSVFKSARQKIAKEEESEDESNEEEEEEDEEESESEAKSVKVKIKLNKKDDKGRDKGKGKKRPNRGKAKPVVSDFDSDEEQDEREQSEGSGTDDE

[2] = molecular target: T2, SWI/SNF-related matrix-associated actin-dependent regulator of chromatin subfamily A member 4 (Homo sapiens, UniProt P51532); experiment: Inhibition of recombinant His6-tagged BRG1 ATPase-SnAC (658 to 1361 residues) (unknown origin) expressed in insect sf9 cells preincubated for 5 mins followed by pCMV-dR8.91 plasmid and ATP addition measured after 60 mins by ADP-Glo assay
T2 sequence (P51532 whole entry, the tested form may be a part): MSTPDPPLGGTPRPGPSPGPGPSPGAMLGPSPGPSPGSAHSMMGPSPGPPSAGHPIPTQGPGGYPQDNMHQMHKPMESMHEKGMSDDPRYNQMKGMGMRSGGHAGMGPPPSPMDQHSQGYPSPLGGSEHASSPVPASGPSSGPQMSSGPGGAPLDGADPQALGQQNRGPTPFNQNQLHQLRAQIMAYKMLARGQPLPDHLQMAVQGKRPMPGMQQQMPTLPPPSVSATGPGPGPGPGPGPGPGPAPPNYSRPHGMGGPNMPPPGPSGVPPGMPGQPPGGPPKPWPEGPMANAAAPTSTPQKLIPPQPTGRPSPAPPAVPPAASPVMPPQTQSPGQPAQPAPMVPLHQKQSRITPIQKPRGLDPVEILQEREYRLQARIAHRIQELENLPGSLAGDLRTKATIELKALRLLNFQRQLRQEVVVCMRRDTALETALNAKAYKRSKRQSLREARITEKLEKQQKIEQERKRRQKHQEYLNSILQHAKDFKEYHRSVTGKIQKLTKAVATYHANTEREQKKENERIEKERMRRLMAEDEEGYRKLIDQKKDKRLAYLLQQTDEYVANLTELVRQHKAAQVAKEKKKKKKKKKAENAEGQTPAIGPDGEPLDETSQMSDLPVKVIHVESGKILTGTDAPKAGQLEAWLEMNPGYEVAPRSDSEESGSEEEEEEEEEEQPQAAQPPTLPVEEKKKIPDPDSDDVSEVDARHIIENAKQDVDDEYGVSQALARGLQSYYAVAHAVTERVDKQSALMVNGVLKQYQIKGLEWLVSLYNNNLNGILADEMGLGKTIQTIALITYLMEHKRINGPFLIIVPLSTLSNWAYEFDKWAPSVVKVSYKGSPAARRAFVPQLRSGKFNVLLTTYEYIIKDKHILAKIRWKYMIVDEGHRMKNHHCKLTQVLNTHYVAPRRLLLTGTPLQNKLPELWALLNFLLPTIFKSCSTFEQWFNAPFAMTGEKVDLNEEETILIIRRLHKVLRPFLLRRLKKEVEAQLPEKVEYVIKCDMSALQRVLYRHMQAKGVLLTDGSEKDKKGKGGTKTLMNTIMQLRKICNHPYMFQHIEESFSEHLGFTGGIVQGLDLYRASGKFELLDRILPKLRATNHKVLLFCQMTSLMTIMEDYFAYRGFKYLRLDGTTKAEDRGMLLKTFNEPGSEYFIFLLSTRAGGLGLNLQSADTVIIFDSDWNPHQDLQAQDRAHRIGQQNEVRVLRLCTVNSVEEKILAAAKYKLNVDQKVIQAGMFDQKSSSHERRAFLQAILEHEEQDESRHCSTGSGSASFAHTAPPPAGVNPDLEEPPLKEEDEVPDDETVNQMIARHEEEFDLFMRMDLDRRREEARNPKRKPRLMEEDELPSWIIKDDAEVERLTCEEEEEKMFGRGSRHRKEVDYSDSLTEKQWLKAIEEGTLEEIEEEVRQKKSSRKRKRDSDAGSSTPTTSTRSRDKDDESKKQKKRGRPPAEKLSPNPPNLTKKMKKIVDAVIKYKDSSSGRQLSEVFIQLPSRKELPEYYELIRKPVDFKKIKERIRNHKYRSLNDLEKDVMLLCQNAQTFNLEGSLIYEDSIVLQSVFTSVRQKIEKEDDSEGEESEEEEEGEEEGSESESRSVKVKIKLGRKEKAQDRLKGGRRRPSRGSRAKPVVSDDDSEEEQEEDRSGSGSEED

[3] = Thermodynamic solubility of the compound at 1 mg/ml pH 6.8 after 16 to 24 hrs by shake-flask method; type: physicochemical; settings: buffer, read-out: Therm_solubility
SBC-5 = experiment: Antiproliferative activity against human SBC5 cells assessed as cell growth inhibition after 6 days by celltiter-glo luminescent cell viability assay; type: functional, cell-based; settings: SBC-5, 144 h
[4] = Inhibition of BRM/BRG1 mutant-dependant cell proliferation in human SKMEL5 cells after 6 days by celltiter-glo luminescent cell viability assay; type: cell-based; settings: SK-MEL-5, 144 h
[5] = Inhibition of BRM/BRG1 mutant in human NCI-H1299 cells assessed as reduction in KRT80 gene expression after 24 hrs by luciferase reporter gene assay; type: cell-based; settings: NCI-H1299, 24 h
Procedure, shortened: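 NCI-H1299 cells carry NanoLuc knocked into the endogenous KRT80 locus and are grown in RPMI-1640 with 10% FBS. Plated at 500 cells/well and left overnight, then dosed over 10 points in 3-fold dilutions from 10 µM.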

[6] = molecular target: SWI/SNF-related matrix-associated actin-dependent regulator of chromatin subfamily A member 2 (Homo sapiens, UniProt P51531, E852Q); experiment: Binding affinity to N-terminal MBP-fused human BRM RecA domain E852Q mutant expressed in Escherichia coli BL21 Star (DE3) by ITC method
Chain of SWI/SNF-related matrix-associated actin-dependent regulator of chromatin subfamily A member 2 (Homo sapiens, UniProt P51531, E852Q) (P51531 whole entry E852Q, the tested form may be a part): as the sequence (P51531 whole entry, the tested form may be a part) above, with E852Q counted along it

[7] = molecular target: T1, SWI/SNF-related matrix-associated actin-dependent regulator of chromatin subfamily A member 2; experiment: Binding affinity to N-terminal MBP-fused human BRM RecA domain (705 to 960 residues) expressed in Escherichia coli BL21 Star (DE3) by ITC method
Mus musculus [8] = experiment: In vivo inhibition of […] in human RERF-LC-A1 cells xenografted in athymic nude mouse assessed as reduction in KRT80 mRNA expression at 20 mg/kg, po measured at 16 hrs post last dose of 3 weeks of daily dosing by RT-PCR analysis; type: functional, organism-based
Procedure, shortened: (§1)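 RERF-LC-AI tumor-bearing nude mice received oral compound daily, suspended in 0.5% methyl cellulose and 0.5% Tween 80 in water, at 7.5 or 20 mg/kg. Tumor KRT80 mRNA was measured at several post-dose time points, including 7 h and 16 h onward.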

RERF-LC-AI [9] = experiment: Anti-tumor activity in human RERF-LC-A1 cells xenografted in athymic nude mouse assessed as tumor growth at 30 mg/kg, po administered daily for 4 consecutive days followed by incubation for next 3 days in absence of compounds relative to control; type: functional
Mus musculus [10] = experiment: Toxicity in athymic nude mouse xenografted with human RERF-LC-A1 cells up to 20 mg/kg, po administered for 3 weeks; type: organism-based; settings: in vivo, 504 h
Procedure, shortened: (§2)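 Nude mice bearing RERF-LC-AI xenografts were dosed orally with a suspension in 0.5% methyl cellulose and 0.5% Tween 80 in water. Dosing was daily for 3 weeks at 7.5 or 20 mg/kg. Tumor growth and tolerability were followed during dosing.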

Mus musculus [11] = experiment: In vivo inhibition of BRM/BRG1 mutant in human RERF-LC-A1 cells xenografted in po dosed athymic nude mouse assessed as reduction in KRT80 gene expression after 7 to 24 hrs by real-time PCR method; type: functional, organism-based; procedure, shortened: as §1
Mus musculus [12] = experiment: Time required for unbound plasma concentration to reach above in vitro unbound EC50 for reduction in BRM/BRG1 mutant-induced KRT80 gene expression in human RERF-LC-A1 cells in athymic nude mouse at 20 mg/kg, po administered daily for 3 weeks; type: ADME, organism-based; settings: in vivo, 504 h
Procedure, shortened: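 Nude mice bearing RERF-LC-AI tumors were dosed orally once daily for 3 weeks at 20 mg/kg. The dose was a suspension in 0.5% methyl cellulose and 0.5% Tween 80 in water. Unbound plasma concentrations over time were compared with the cellular KRT80 EC50.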

RERF-LC-AI [13] = experiment: Anti-tumor activity in human RERF-LC-A1 cells xenografted in athymic nude mouse assessed as tumor growth inhibition at 7.5 mg/kg, po administered for 3 weeks measured twice per week during compound dosing relative to control; type: functional; settings: 504 h, read-out: TGI; procedure, shortened: as §2
Mus musculus [14] = experiment: In vivo inhibition of BRM/BRG1 mutant in human RERF-LC-A1 cells xenografted in athymic nude mouse assessed as reduction in KRT80 gene expression at 20 mg/kg, po after 16 to 24 hrs by real-time PCR method; type: functional, organism-based; procedure, shortened: as §1
Mus musculus [15] = experiment: In vivo inhibition of BRM/BRG1 mutant in human RERF-LC-A1 cells xenografted in athymic nude mouse assessed as reduction in KRT80 gene expression at 20 mg/kg, po after 7 hrs by real-time PCR method; type: functional; procedure, shortened: as §1
[16] = Inhibition of BRM/BRG1 mutant in human RERF-LC-A1 cells assessed as reduction in KRT80 gene expression after 24 hrs by luciferase reporter gene assay; type: cell-based
RERF-LC-AI [17] = experiment: Anti-tumor activity in human RERF-LC-A1 cells xenografted in athymic nude mouse assessed as tumor growth inhibition at 20 mg/kg, po administered for 3 weeks measured twice per week during compound dosing relative to control; type: functional; settings: 504 h, read-out: TGI; procedure, shortened: as §2
[18] = molecular target: T2, SWI/SNF-related matrix-associated actin-dependent regulator of chromatin subfamily A member 4; experiment: Binding affinity to His6-tagged BRG1 ATPase-SnAC (658 to 1361 residues) (unknown origin) expressed in insect sf9 cells by ITC method
[19] = Thermodynamic solubility of the compound at 1 mg/ml pH 1 after 16 to 24 hrs by shake-flask method; type: physicochemical; settings: buffer, read-out: Therm_solubility
[20] = molecular target: T1, SWI/SNF-related matrix-associated actin-dependent regulator of chromatin subfamily A member 2; experiment: Inhibition of full length BRM ATPase (1 to 1572 residues) (unknown origin) expressed in insect sf9 cells preincubated for 5 mins followed by pCMV-dR8.91 plasmid and ATP addition measured after 60 mins by ADP-Glo assay
Procedure, shortened: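 Full-length BRM (1-1572), purified from Sf9 cells by Ni or anti-FLAG affinity, then anion exchange and size exclusion. Reaction run 60 min at room temperature; ADP-Glo luminescence read-out; IC50 from duplicate means.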

[21] = molecular target: T2, SWI/SNF-related matrix-associated actin-dependent regulator of chromatin subfamily A member 4; experiment: Binding affinity to BRG1 ATPase-SnAC domain (unknown origin) expressed in insect sf9 cells assessed as change in melting temperature at 100 uM by DSF-assay (reference value: 0 degreeC)
[22] = molecular target: T2, SWI/SNF-related matrix-associated actin-dependent regulator of chromatin subfamily A member 4; experiment: Binding affinity to BRG1 ATPase-SnAC domain (unknown origin) expressed in insect sf9 cells assessed as change in melting temperature at 100 uM in presence of ADP by DSF-assay (reference value: 0 degreeC)
[23] = molecular target: T1, SWI/SNF-related matrix-associated actin-dependent regulator of chromatin subfamily A member 2; experiment: Binding affinity to N-terminal avi-tagged BRM ATPase-SnAC domain (unknown origin) in presence of ADP by SPR assay
Procedure, shortened: (§3)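 SPR at 10 °C: about 2000 RU of N-terminal Avi-tagged BRM ATPase-SnAC captured on a streptavidin chip, with a blank reference cell. Compound dose series injected 60 s at 100 µL/min with 120 s dissociation; data solvent-corrected, double-referenced and fit 1:1 for KD.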

[24] = molecular target: T1, SWI/SNF-related matrix-associated actin-dependent regulator of chromatin subfamily A member 2; experiment: Inhibition of recombinant His10-tagged ZZ-HCV3C-BRM ATPase-SnAC (636 to 1331 residues) (unknown origin) expressed in insect sf9 cells preincubated for 5 mins followed by pCMV-dR8.91 and 10 times ATP addition measured after 60 mins by ADP-Glo assay
Procedure, shortened: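 BRM residues 636-1331 (tag removed by HCV3C cleavage), 5 nM final, preincubated with compound for 5 min at room temperature. Reaction started with ATP at 10x Km plus 2 nM pCMV-dR8.91 plasmid, run 60 min. ADP-Glo luminescence read; IC50 by nonlinear regression of duplicate averages.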

[25] = molecular target: T1, SWI/SNF-related matrix-associated actin-dependent regulator of chromatin subfamily A member 2; experiment: Binding affinity to N-terminal avi-tagged BRM ATPase-SnAC domain (unknown origin) in absence of ADP by SPR assay; procedure, shortened: as §3
[26] = molecular target: T2, SWI/SNF-related matrix-associated actin-dependent regulator of chromatin subfamily A member 4; experiment: Binding affinity to BRG1 ATPase-SnAC domain (unknown origin) expressed in insect sf9 cells assessed as change in melting temperature at 500 uM by DSF-assay (reference value: 0 degreeC)

Compound	IC50 [1]	IC50 [2]	EC50 (SBC-5)	EC50 [4]	EC50 [5]	also measured
Cc1cc(NC(=O)Nc2ccnc(Cl)c2)ccn1	200 nM	150 nM	–	–	–	–
Nc1cnc(Cl)cc1NC(=O)Nc1cc(C(F)F)ns1	< 5 nM	< 5 nM	> 10000 nM	13 nM	26 nM	solubility thermodynamic [3]: 40 µM (≈ 12.8 µg/mL)
O=C(Nc1ccnc(Cl)c1)Nc1cc(C(F)(F)F)ns1	–	–	> 10000 nM	130 nM	930 nM	–
Cc1cc(NC(=O)Nc2ccnc(Cl)c2)sn1	–	–	> 10000 nM	650 nM	> 10000 nM	–
Cc1csc(NC(=O)Nc2ccnc(Cl)c2)n1	970 nM	570 nM	–	–	–	–
O=C(Nc1ccnc(Cl)c1)Nc1ccnc(C(F)(F)F)c1	60 nM	30 nM	–	–	–	–
O=C(Nc1cc(C(F)F)ns1)Nc1cc(Cl)ncc1CO	< 5 nM	< 5 nM	> 10000 nM	13 nM	42 nM	–
O=C(Nc1ccnc(Cl)c1)Nc1ccnc(C(F)F)c1	110 nM	–	–	–	–	–
O=C(Nc1ccnc(Cl)c1)Nc1cc(C(F)F)ns1	–	–	6300 nM	31 nM	360 nM	Kd [6]: > 10000 nM; Kd [7]: 13 nM
O=C(Nc1cc(C(F)F)ns1)Nc1cc(F)ncc1CO	< 5 nM	< 5 nM	> 10000 nM	4 nM	10 nM	inhibition (Mus musculus [8]): Dose-dependent effect; T/C (RERF-LC-AI [9]): 30%; Activity (Mus musculus [10]): Non-Toxic; solubility thermodynamic [3]: 34 µM (≈ 10.8 µg/mL); inhibition (Mus musculus [11]): Dose-dependent effect; Time (Mus musculus [12]): 12 h; inhibition in vivo at 7.5 mg/kg (RERF-LC-AI [13]): 21%; inhibition (Mus musculus [14]): inactive; inhibition in vivo at 20 mg/kg (Mus musculus [15]): ≤ 90%; EC50 [16]: 10 nM; inhibition in vivo at 20 mg/kg (RERF-LC-AI [17]): 55%
Nc1cnc(F)cc1NC(=O)Nc1cc(C(F)F)ns1	< 5 nM	< 5 nM	> 10000 nM	5 nM	10 nM	solubility thermodynamic [3]: 92 µM (≈ 27.9 µg/mL)
O=C(Nc1ccncc1)Nc1ccnc(Cl)c1	1100 nM	770 nM	–	–	–	Kd [18]: 280 nM; solubility thermodynamic [19]: 3100 µM (≈ 771 µg/mL); solubility thermodynamic [3]: 330 µM (≈ 82.1 µg/mL); IC50 [20]: 8100 nM; ΔTm [21]: 3.8 °C; ΔTm [22]: 5.8 °C; Kd [23]: 450 nM; inhibition [24]: Active; Activity [25]: Dose-dependent effect; Kd [25]: 87 nM
Cc1c[nH]c(NC(=O)Nc2ccnc(Cl)c2)n1	> 50000 nM	–	–	–	–	–
Nc1ncnc2c1ncn2[C@@H]1O[C@H](COP(=O)(O)OP(=O)(O)O)[C@@H](O)[C@H]1O	–	–	–	–	–	ΔTm [26]: 3.1 °C
O=C(Nc1ccnc(Cl)c1)Nc1ccccn1	3800 nM	1700 nM	–	–	–	–
